Most compounds without a hit are left out; they make up all but 4.2% or so of the library.
TMEM16A inh: mouse TMEM16A channel inhibition, primary screen | Q8BHY3 | HEK293 TMEM16A/YFP iodide influx fluorescence, ionomycin | normalized B-score (activity score, 25-100; higher = stronger inhibition) at 10 µM | actives 1.2% (n = 310,000);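 active = ratio plate-corrected score three or more library SD toward inhibition, starting fluorescence score within five deviations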;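 note: score derived from kinetic fluorescence span divided by baseline fluorescence per well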
ANO1 activ: mouse TMEM16A channel activation, primary screen | B-score at 10 µM | AID 623877 | HEK293 TMEM16A/YFP-H148Q/I152L, iodide quench fluorescence; hits give low values | Q8BHY3 | actives 0.3% (n = 340,000);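 active = fluorescence-ratio B-score plate-corrected deviation score at least 3 library SD below zero, with starting fluorescence score within 5 deviations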;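 note: channel opened by trigger with iodide after compound preincubation; score built on the fluorescence ratio of max minus min over baseline; more negative score means more quench and so TMEM16A activation or potentiation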
UPR CHOP act: apoptotic UPR (CHOP) activation | CHO-CHOP luciferase reporter, luminescence; percent of tunicamycin response over DMSO baseline | activation, % at 10 µM | actives 0.34% (n = 330,000) | AID 449763;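 active = at 10 µM dose, activation of 40% or more, normalized to positive control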;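 note: 100% = tunicamycin at 10 µg/mL and 0% = DMSO alone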
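Material: CHO-CHOP cells, stable luciferase reporter of PERK-eIF2a-CHOP signalling; quantity: 500 reporter cells seeded per well; buffer or medium: F12 medium containing 10% fetal bovine serum; compound: one dose, 10 µM in 0.5% DMSO; incubation: 6 h compound treatment, 37 °C; measured by: Steady-Glo luciferase luminescence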
Hep lipid drop: modulators of hepatic lipid droplet formation | AML12 mouse hepatocytes, oleate lipid droplets, BODIPY imaging | inhibition, % at 6.5 µM | actives 0.4% (n = 240,000);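 active = lipid droplet intensity inhibited by at least 50%, with more than 500 cells counted; inconclusive = wells with under 300 cells, treated as cytotoxic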
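Technique: fluorescence imaging, 20x objective, two fields per well / Assay system: AML12 hepatocytes (mouse) / Measure: % inhibition of lipid droplet signal / Doses: 6.5 µM single-point dosing / Incubation: overnight exposure / Reagent: 100 µM oleic acid challenge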
XBP1 UPR activ: adaptive UPR (XBP1) activation; activation, % at 20 µM; AID 463104; CHO-XBP1 luciferase reporter, IRE1-XBP1 UPR activation, luminescence; percent of tunicamycin response, DMSO as zero; actives 0.33% (n = 330,000);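 active = versus positive control, 20 µM dose yields 30% or more activation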;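 note: 100% = tunicamycin at 10 µg/mL and 0% = DMSO only wells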
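Signal: luciferase luminescence; Assay system: CHO-XBP1 luciferase reporter cells; Amount: one thousand reporter cells per well; Dosing: 20 µM single concentration, DMSO 1%; Benchmarks: high control tunicamycin 10 µg/mL final, low control DMSO vehicle only; Schedule: 6 h compound exposure at 37 °C, 5% CO2; Evaluation: percent activation relative to tunicamycin reference.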
CHOP inh: blocks CHOP induction under ER stress | CHO-K1 CHOP-promoter luciferase, tunicamycin-induced, 15-18 h | inhibition, % at 10 µM | actives 3.8% (n = 220,000);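 active = compounds that reduced the stress-induced luciferase reporter signal by more than about 70% of percent inhibition, limit read from the data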;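 note: 0% = tunicamycin plus vehicle and 100% = wells without tunicamycin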
Starred values were filed as active, the others as inactive; i = inactive; ? = inconclusive; . = not tested or not shown.

SMILES	TMEM16A inh	ANO1 activ	UPR CHOP act	Hep lipid drop	XBP1 UPR activ	CHOP inh
Cc1ccc2c(c1)CC1(CN2C)C(=O)NC(=O)N(C(C)C)C1=O (stereo unspecified)	i	i	6.1	.	-2.4	35.4
CCC(=NCc1ccc(F)cc1)c1c(O)n(C)c(=O)n(C)c1=O	100*	i	-1.3	.	1.8	58.2
CCn1nc(-c2ccccc2)nc2c(=O)n(C)c(=O)nc1-2	i	i	-6.6	-23.2	-9.5	107.8*
CNc1cc(Cl)c2nonc2c1[N+](=O)[O-]	.	i	.	-49.9	.	106.9*
C[C@@H]1CC2C3CC=C4C[C@@H](O)CC[C@]4(C)C3CC[C@]2(C)[C@H]1O (stereo partly specified)	.	i	0.1	.	0.5	.
CN(c1ccc(OCC(=O)N2CCN(C/C=C/c3ccccc3)CC2)cc1)S(=O)(=O)c1cccs1	i	i	0.7	-18.8	-3.5	28.8
CN1CCN(c2ccc([N+](=O)[O-])c3no[n+]([O-])c23)CC1	i	i	.	-50.5	.	106.8*
Cc1cccc(OP(N)(=O)Oc2cccc(C)c2C)c1C	i	i	-2.0	-11.1	1.2	30.8
COC(=O)C1=C(C(=O)OC)SC2(S1)C(C(=O)OC)=C(C(=O)OC)Sc1c2ssc1=O	.	i	.	.	.	.
CC1(C(=O)O)C2CCC(O2)C1(C)C(=O)O (stereo unspecified)	.	.	.	.	.	-4.1
NC(N)=NOCC[C@H](N)C(=O)O	.	.	.	.	.	-22.3
N=Cc1c(O)n(-c2ccc(C34CC5CC(CC(C5)C3)C4)cc2)c(=O)[nH]c1=O	i	i	0.3	2.7	-0.3	80.6*
CCOC(=O)c1c(C)n(Cc2ccco2)c2ccc(OC)cc12	i	i	-1.3	.	-5.6	45.4
CCOC(=O)C(=CNc1ccc(C(O)(C(=O)OCC)C(F)(F)F)cc1C)C(=O)OCC (stereo unspecified)	i	i	0.8	-143.7	0.6	89.5*
Cc1cc(C)cc(N2C(=O)NC(=O)/C(=C/c3cccn3-c3ccc(Cl)cc3)C2=O)c1	i	i	99.0*	-10.6	-2.4	-88.0
NC(=O)c1cn(C2OC(CO)C(O)C2O)c2ncnc(N)c12 (stereo unspecified)	i	i	-3.9	?	0.7	105.3*
O=C1C(=O)c2ccccc2-c2ccccc21	i	i	-4.8	-0.4	-11.7	107.0*
CNc1ccc2nc3ccccc3[n+](C)c2c1	i	-5.03*	2.3	-2.3	-5.8	.
CCCn1c(=O)c2[nH]c(C3CCCC3)nc2n(CCCOC(=O)c2ccc(S(=O)(=O)F)cc2)c1=O	.	.	.	.	.	0.3
C[C@H]1CCC/C=C/C2C[C@H](O)CC2[C@H](O)/C=C/C(=O)O1 (stereo partly specified)	i	i	107.4*	?	14.4	.
COc1ccc(CCNCc2sccc2C)cc1OC	i	i	0.3	7.6	-0.7	43.7
CCN1C(=O)C(=Cc2ccc(N3CCOCC3)o2)C(=O)N(CC)C1=S	i	-5.49*	1.9	1.4	-3.4	15.9
O=C1NC(=O)N(CCc2ccc(F)cc2)C(=O)/C1=C\C=C\c1ccccc1	.	i	.	1.8	.	72.6*
O=[N+]([O-])c1ccc(C2[C@H]3C(c4ccccc4)=NC4(CCCC4)N23)cc1 (stereo partly specified)	i	i	-2.9	4.2	-3.3	9.0
Cc1ccc(C2=NC(C)(C)N3C2C3c2ccc([N+](=O)[O-])cc2)cc1 (stereo unspecified)	i	i	-0.4	19.7	-0.6	70.3*
CN(C)c1ccc(C2C3C=CC(C3)C2(C#N)C(=O)O)c(Br)c1 (stereo unspecified)	i	i	0.3	-1.1	-5.4	.
CCC(=NCCCN(CC)CC)c1c(O)n(C2CCCCC2)c(=O)[nH]c1=O	100*	i	0.1	.	-0.5	14.2
CCOP(=O)(OCC)C(NC(=O)CC(C)C)C(Cl)(Cl)Cl (stereo unspecified)	i	i	-2.0	-2.0	-1.4	70.7*
COCCCNC(=O)c1c(N)n(Cc2ccco2)c2nc3ccccc3nc12	i	i	1.2	-13.5	5.9	5.6
C=CCN1C(=O)NC(=O)/C(=C/C=C/c2ccccc2)C1=O	.	i	.	-12.6	.	15.1
